Assay [1] relates to M. smegmatis mutants carrying human–bacterial hybrid ribosomes (Homo sapiens helix 44 decoding site). The experiment in a line: MIC broth microdilution, cells with human-bacterial hybrid ribosomes. The settings on record: for Relative resistance (ratio of mutant to wild-type MIC): human hybrids versus wild-type M. smegmatis; for MIC: M. smegmatis cells with Homo sapiens hybrid ribosomes, 37°C, 72 h. The class given is cell-based, Mycobacterium smegmatis.

In assay [2] the test system is M. smegmatis Leishmania hybrids (Leishmania/Trypanosoma decoding site). Nature of the assay: MIC broth microdilution, cells with Leishmania/Trypanosoma hybrid ribosomes. The note with it: for Relative resistance (ratio of mutant to wild-type MIC): Leishmania hybrids versus wild-type M. smegmatis; for MIC: M. smegmatis cells with Leishmania/Trypanosoma hybrid ribosomes, 37°C, 72 h. The class given is cell-based, Mycobacterium smegmatis. Background: Dilution methods test growth across graded concentrations, often in twofold steps.

For assay [3], the system named is Mycobacterium smegmatis hybrids with a Blastocrithidia decoding region. Nature of the assay: MIC broth microdilution, cells with Blastocrithidia hybrid ribosomes. The format is cell-based. The settings on record: M. smegmatis cells with Blastocrithidia hybrid ribosomes; 37°C, 72 h.
Assay [4] deals with cytosolic ribosomes in rabbit reticulocyte lysate. The experiment in a line: Rabbit reticulocyte translation assay. The settings on record: read-out: IC50, inhibition of luciferase synthesis, luciferase mRNA, 30°C, 90 min. The class given is biochemical. In outline: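 Rabbit reticulocyte lysate supplied cytosolic ribosomes to translate firefly luciferase control mRNA (500 ng), with amino acids (100 μM each) and RNasin. Aminoglycosides were added as serial dilutions, then incubated at 30°C for 90 min. Luciferase substrate was added and luminescent activity read. IC50 and the 100% value came from best-fit nonlinear regression.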

In assay [5] the test system is Mycobacterium smegmatis wild-type. Nature of the assay: MIC broth microdilution, wild-type strain. The format is cell-based. The settings on record: 37°C, 72 h.
The subject of assay [6] is wild-type M. smegmatis 70S ribosomes. Nature of the assay: Cell-free luciferase translation assay, wild-type ribosomes. The class given is biochemical. The note with it: read-out: IC50, inhibition of luciferase synthesis; Mycobacterium smegmatis wild-type ribosomes; coupled transcription–translation, 37°C, 60 min.

In the case of `CNC(C)C1CCC(N)C(OC2C(N)CC(N)C(OC3OCC(C)(O)C(NC)C3O)C2O)O1` (stereo not shown) [Gentamicin, gentamicin], the “Relative resistance (ratio of mutant to wild-type MIC)” value in assay [1] and in assay [2] was at least 1024 throughout.

Turning to neomycin, the MIC (as a rule, the least concentration at which growth counts as inhibited) in assay [3] is 1 µg/mL; in assay [1], above 1024 µg/mL; in assay [5] it was 0.5 µg/mL; in assay [2] it was above 1024 µg/mL. Besides, the 50% inhibitory concentration (IC50) – broadly, the point on the concentration scale where inhibition reaches its midpoint – in assay [4] is 18000 nM; in assay [6], 40 nM. Besides, the “Relative resistance (ratio of mutant to wild-type MIC)” value in assay [1] and in assay [2] was at least 1024 in each case.

As to `CN[C@@H]1[C@@H](O)[C@@H](O[C@@H]2[C@@H](O)[C@H](O[C@H]3O[C@H]([C@@H](C)O)[C@@H](O)[C@H](O)[C@H]3N)[C@@H](N)C[C@H]2N)OC[C@]1(C)O` [Geneticin, geneticin (G418)], the IC50 in assay [4] was determined as 200 nM; in assay [6] it was 30 nM.

Turning to `NC[C@@H]1O[C@H](O[C@H]2[C@@H](O)[C@H](O[C@@H]3[C@@H](O)[C@H](N)C[C@H](N)[C@H]3O[C@H]3O[C@H](CO)[C@@H](O)[C@H](O)[C@H]3N)O[C@@H]2CO)[C@H](N)[C@@H](O)[C@@H]1O` [Paromomycin, paromomycin], the IC50 is 9200 nM in assay [4] and 30 nM in assay [6]. The “Relative resistance (ratio of mutant to wild-type MIC)” value in assay [1] was at least 1024.

For the compound kanamycin A, the MIC in assay [3] is 1 µg/mL; in assay [1], above 1024 µg/mL; in assay [5], 1 µg/mL; in assay [2] it was above 1024 µg/mL. Moreover, the IC50 in assay [4] is 67000 nM; in assay [6], 50 nM. In addition, the “Relative resistance (ratio of mutant to wild-type MIC)” value in assay [1] and in assay [2] was at least 1024 each time.

Regarding `CCN[C@@H]1C[C@H](N)[C@@H](O[C@H]2OC(CN)=CC[C@H]2N)[C@H](O)[C@H]1O[C@H]1OC[C@](C)(O)[C@H](NC)[C@H]1O` [Netilmicin, netilmicin], the IC50 in assay [4] turned out to be 58000 nM; in assay [6], 50 nM. The “Relative resistance (ratio of mutant to wild-type MIC)” value in assay [1] and in assay [2] was at least 1024 each time.

Take `NC[C@H]1O[C@H](O[C@H]2[C@H](O)[C@@H](O[C@H]3O[C@H](CO)[C@@H](O)[C@H](N)[C@H]3O)[C@H](N)C[C@@H]2N)[C@H](N)C[C@@H]1O` [Tobramycin, tobramycin]: the IC50 in assay [4] stood at 38000 nM; in assay [6] it was 20 nM. Further, the “Relative resistance (ratio of mutant to wild-type MIC)” value in assay [1] and in assay [2] was at least 1024 each time.

(Values after article PMC2094070 (Nucleic Acids Research, 2007).)
